Activity calls are given as the source filed them. The rule behind the calls is not given here.
Key:
[1] = target: T1, Mitogen-activated protein kinase 14 (Homo sapiens, UniProt Q16539); experiment: Inhibition of anisomycin-induced p38alpha MAPK signalling in human MCF7 cells assessed as inhibition of ATF2 activation at 0.5 uM after 30 mins by SDS PAGE analysis; assay type: cell-based
Summary of the method: (§1)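 MCF-7 cells were preincubated with the compound at the indicated doses for 30 min, then stimulated with 10 μg/mL anisomycin for another 30 min. Total cell lysates were resolved by SDS-PAGE and immunoblotted with antibodies against phosphorylated ATF2, p38 and HSP27, with tubulin as the loading control.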

[2] = target: T1, Mitogen-activated protein kinase 14; experiment: Inhibition of anisomycin-induced p38alpha MAPK signalling in human MCF7 cells assessed as inhibition of HSP27 activation at 0.5 uM after 30 mins by SDS PAGE analysis; assay type: cell-based; summary of the method: as §1
[3] = target: T1, Mitogen-activated protein kinase 14; experiment: Inhibition of anisomycin-induced p38alpha MAPK signalling in human MCF7 cells assessed as inhibition of ATF2 activation at 10 uM after 30 mins by SDS PAGE analysis; assay type: cell-based; summary of the method: as §1
[4] = target: Dual specificity mitogen-activated protein kinase kinase 3 (Homo sapiens) (UniProt P46734); experiment: Inhibition of anisomycin-induced MKK3 phosphorylation in human MCF7 cells at 1 to 10 uM after 30 mins by SDS PAGE analysis; assay type: cell-based
[5] = target: Dual specificity mitogen-activated protein kinase kinase 6 (Homo sapiens) (UniProt P52564); experiment: Inhibition of anisomycin-induced MKK6 phosphorylation in human MCF7 cells at 1 to 10 uM after 30 mins by SDS PAGE analysis; assay type: cell-based
[6] = target: T1, Mitogen-activated protein kinase 14; experiment: Inhibition of p38alpha phosphorylation in human MCF7 cells at 0.5 to 10 uM after 30 mins by SDS PAGE analysis; assay type: cell-based
Summary of the method: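 MCF-7 cells were preincubated with compound for 30 min, then stimulated with 10 μg/mL anisomycin for another 30 min. Total cell lysates were resolved by SDS-PAGE and immunoblotted for phosphorylated ATF2, p38 and HSP27, with tubulin as the loading control.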

[7] = tested on: MCF7; experiment: Effect on p38alpha protein level in human MCF7 cells; assay type: functional, cell-based

T1 sequence (Q16539 whole entry): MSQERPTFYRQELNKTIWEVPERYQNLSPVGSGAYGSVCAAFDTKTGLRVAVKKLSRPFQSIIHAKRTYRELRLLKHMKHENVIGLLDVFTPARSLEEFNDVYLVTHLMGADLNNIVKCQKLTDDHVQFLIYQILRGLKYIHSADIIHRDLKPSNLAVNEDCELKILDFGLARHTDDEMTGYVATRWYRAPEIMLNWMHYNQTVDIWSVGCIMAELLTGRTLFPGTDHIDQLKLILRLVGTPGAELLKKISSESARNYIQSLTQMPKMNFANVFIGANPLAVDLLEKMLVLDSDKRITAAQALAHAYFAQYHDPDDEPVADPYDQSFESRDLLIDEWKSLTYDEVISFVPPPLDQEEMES
Chain of Dual specificity mitogen-activated protein kinase kinase 3 (Homo sapiens) (P46734 whole entry): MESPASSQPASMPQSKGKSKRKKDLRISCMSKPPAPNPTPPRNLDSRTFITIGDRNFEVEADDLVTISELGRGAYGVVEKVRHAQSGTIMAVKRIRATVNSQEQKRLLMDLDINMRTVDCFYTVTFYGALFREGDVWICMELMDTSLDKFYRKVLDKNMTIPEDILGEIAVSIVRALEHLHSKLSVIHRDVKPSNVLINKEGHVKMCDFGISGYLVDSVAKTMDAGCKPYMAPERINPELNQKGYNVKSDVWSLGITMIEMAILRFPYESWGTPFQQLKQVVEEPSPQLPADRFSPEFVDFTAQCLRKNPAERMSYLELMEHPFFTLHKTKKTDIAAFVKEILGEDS
Chain of Dual specificity mitogen-activated protein kinase kinase 6 (Homo sapiens) (P52564 whole entry): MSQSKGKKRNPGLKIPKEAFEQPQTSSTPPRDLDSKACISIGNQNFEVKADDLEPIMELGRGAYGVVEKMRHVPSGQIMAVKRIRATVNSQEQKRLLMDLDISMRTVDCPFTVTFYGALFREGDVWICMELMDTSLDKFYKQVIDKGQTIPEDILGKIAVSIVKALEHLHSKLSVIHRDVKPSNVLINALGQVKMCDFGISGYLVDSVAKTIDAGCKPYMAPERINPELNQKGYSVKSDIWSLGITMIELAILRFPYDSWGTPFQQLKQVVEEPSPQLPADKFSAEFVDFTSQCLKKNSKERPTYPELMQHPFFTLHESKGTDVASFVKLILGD

- inhibition [1]: Active
- inhibition [2]: Active
- Imax [3]: Active
- inhibition [4]: inactive
- inhibition [5]: inactive
- inhibition [6]: Active
SMILES: O=c1c(-c2ccc(F)cc2)c(-c2ccnc(NC3CCCCC3)c2)oc2ccccc12
- Activity [7]: inactive

From ChEMBL document CHEMBL2040781, “Design, synthesis, and biological evaluation of chromone-based p38 MAP kinase inhibitors” (J Med Chem, 2011)
